Source: ChEMBL document CHEMBL5678802, “Small-molecule p21-activated kinase inhibitor PF-3758309 is a potent inhibitor of oncogenic signaling and tumor growth” (Proc Natl Acad Sci U S A, 2010)
Calls of active or inactive are those of the source. The rule behind the calls is not given here.

What was measured:
NCI-H1666 = assay: Antiproliferative activity against human NCI-H1666 cells assessed as inhibition of cell proliferation incubated for 3 days by CellTiter-Glo Luminescent Cell Viability Assay; type: functional, cell-based; details: NCI-H1666, 72 h
Procedure, shortened: (§1)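 Cells of each line were plated in 384-well plates on day 1 and exposed to compound from day 2 for 3 days. On day 5 all medium was aspirated. Viable cell number was read by CellTiter-Glo luminescence, which quantifies cellular ATP.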

NCI-H1838 = assay: Antiproliferative activity against human NCI-H1838 cells assessed as inhibition of cell proliferation incubated for 3 days by CellTiter-Glo Luminescent Cell Viability Assay; type: functional, cell-based; details: NCI-H1838, 72 h; procedure, shortened: as §1
NCI-H441 = assay: Antiproliferative activity against human NCI-H441 cells assessed as inhibition of cell proliferation incubated for 3 days by CellTiter-Glo Luminescent Cell Viability Assay; type: functional, cell-based; details: NCI-H441, 72 h; procedure, shortened: as §1
NCI-H358 = assay: Antiproliferative activity against human NCI-H358 cells assessed as inhibition of cell proliferation incubated for 3 days by CellTiter-Glo Luminescent Cell Viability Assay; type: functional, cell-based; details: NCI-H358, 72 h; procedure, shortened: as §1
NCI-H647 = assay: Antiproliferative activity against human NCI-H647 cells assessed as inhibition of cell proliferation incubated for 3 days by CellTiter-Glo Luminescent Cell Viability Assay; type: functional, cell-based; details: NCI-H647, 72 h; procedure, shortened: as §1
HPAC = assay: Antiproliferative activity against human HPAC cells assessed as inhibition of cell proliferation incubated for 3 days by CellTiter-Glo Luminescent Cell Viability Assay; type: functional, cell-based; details: 72 h
Procedure, shortened: (§2)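 Cancer cell lines seeded in 384-well plates on day 1; compound added on day 2 and left for 3 days. On day 5 all medium was aspirated, and viable cells were quantified by CellTiter-Glo luminescence, which measures cellular ATP. Dose-dependent effects on proliferation were determined.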

NCI-H1355 = assay: Inhibition of anchorage independent cell growth in human NCI-H1355 cells incubated for 6 days by Alamar blue reagent based fluorescence plate reader analysis; type: functional; details: NCI-H1355, 144 h
NCI-H1573 = assay: Inhibition of anchorage independent cell growth in human NCI-H1573 cells incubated for 6 days by Alamar blue reagent based fluorescence plate reader analysis; type: functional; details: NCI-H1573, 144 h
ZR-75-1 = assay: Antiproliferative activity against human ZR-75-1 cells assessed as inhibition of cell proliferation incubated for 3 days by CellTiter-Glo Luminescent Cell Viability Assay; type: functional, cell-based; details: ZR-75-1, 72 h; procedure, shortened: as §1
CAMA-1 = assay: Antiproliferative activity against human CAMA-1 cells assessed as inhibition of cell proliferation incubated for 3 days by CellTiter-Glo Luminescent Cell Viability Assay; type: functional, cell-based; details: CAMA-1, 72 h; procedure, shortened: as §2
MDA-MB-157 = assay: Antiproliferative activity against human MDA-MB-157 cells assessed as inhibition of cell proliferation incubated for 3 days by CellTiter-Glo Luminescent Cell Viability Assay; type: functional, cell-based; details: MDA-MB-157, 72 h; procedure, shortened: as §2
[1] = target: Serine/threonine-protein kinase N1 (Homo sapiens) (UniProt Q16512); assay: Inhibition of human PRK1 in presence of ATP relative to control; details: concentration not given here
[2] = target: Serine/threonine-protein kinase Chk2 (Homo sapiens, UniProt O96017); assay: Inhibition of human CHK2 assessed as inhibition constant in presence of ATP
[3] = target: T1, Tyrosine-protein kinase Fyn (Homo sapiens, UniProt P06241); assay: Inhibition of human FYN in presence of ATP
[4] = target: Tyrosine-protein kinase Fgr (Homo sapiens, UniProt P09769); assay: Inhibition of human FGR in presence of ATP
[5] = target: T1, Tyrosine-protein kinase Fyn; assay: Inhibition of human FYN in presence of ATP by cellular assay
[6] = target: Ribosomal protein S6 kinase alpha-2 (Homo sapiens, UniProt Q15349); assay: Inhibition of human RSK3 in presence of ATP by cellular assay
HCT-116 [7] = assay: Downregulation of camptothecin-induced phospho-S474-PAK4 level in human HCT-116 cells at 1 uM preincubated with compound for 15 mins followed by camptothecin stimulation and measured after 20 hrs by Western blot analysis; type: functional, cell-based; details: time 20.25 hrs
HCT-116 [8] = assay: Downregulation of camptothecin-induced p53 level in human HCT-116 cells at 1 uM preincubated with compound for 15 mins followed by camptothecin stimulation and measured after 20 hrs by Western blot analysis; type: functional, cell-based; details: time 20.25 hrs
HCT-116 [9] = assay: Downregulation of camptothecin-induced p21 waf1/cip1 level in human HCT-116 cells at 1 uM preincubated with compound for 15 mins followed by camptothecin stimulation and measured after 20 hrs by Western blot analysis; type: functional, cell-based; details: time 20.25 hrs
HCT-116 [10] = assay: Antitumor activity against human HCT-116 cells xenografted in nude mouse assessed as tumor growth inhibition at 1.1 mg/kg administered via pump for 9 days relative to control; type: functional; details: HCT-116, 216 h, time 9 day, read-out: TGI
HCT-116 [11] = assay: Antitumor activity against human HCT-116 cells xenografted in nude mouse assessed as reduction in Ki67 administered orally twice daily for 6 days by immunohistochemical analysis; type: functional; details: dose 15-25 mg/kg, route po, time 6.0 day
HCT-116 [12] = assay: Antitumor activity against human HCT-116 cells xenografted in nude mouse assessed as reduction in STAT6 phosphorylation at Y641 residue at 15 to 150 mg/kg/day administered via pump for 18 hrs by Reverse-Phase protein array analysis; type: functional, organism-based; details: dose 15-150 mg/kg/day
[13] = target: Serine/threonine-protein kinase PAK 4 (Homo sapiens, UniProt O96013); details: dose 50.0 µM
Serine/threonine-protein kinase PAK 4, sequence (O96013 whole entry, looked up): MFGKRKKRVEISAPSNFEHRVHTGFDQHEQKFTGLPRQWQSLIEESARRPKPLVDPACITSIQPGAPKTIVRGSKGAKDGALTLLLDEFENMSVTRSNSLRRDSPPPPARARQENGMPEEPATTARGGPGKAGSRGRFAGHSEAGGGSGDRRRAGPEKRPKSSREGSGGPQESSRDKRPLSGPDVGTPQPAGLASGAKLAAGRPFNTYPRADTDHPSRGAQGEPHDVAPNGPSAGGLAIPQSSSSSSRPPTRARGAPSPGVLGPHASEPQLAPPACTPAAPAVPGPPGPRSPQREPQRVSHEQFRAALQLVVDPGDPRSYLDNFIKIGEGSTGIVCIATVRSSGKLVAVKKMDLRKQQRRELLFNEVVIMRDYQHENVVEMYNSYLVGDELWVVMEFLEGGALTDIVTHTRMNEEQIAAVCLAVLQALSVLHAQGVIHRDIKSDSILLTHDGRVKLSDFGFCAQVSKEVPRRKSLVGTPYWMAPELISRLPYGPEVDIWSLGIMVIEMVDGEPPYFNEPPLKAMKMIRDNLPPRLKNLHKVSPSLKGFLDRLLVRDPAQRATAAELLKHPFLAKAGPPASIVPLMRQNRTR

T1 sequence (P06241 whole entry): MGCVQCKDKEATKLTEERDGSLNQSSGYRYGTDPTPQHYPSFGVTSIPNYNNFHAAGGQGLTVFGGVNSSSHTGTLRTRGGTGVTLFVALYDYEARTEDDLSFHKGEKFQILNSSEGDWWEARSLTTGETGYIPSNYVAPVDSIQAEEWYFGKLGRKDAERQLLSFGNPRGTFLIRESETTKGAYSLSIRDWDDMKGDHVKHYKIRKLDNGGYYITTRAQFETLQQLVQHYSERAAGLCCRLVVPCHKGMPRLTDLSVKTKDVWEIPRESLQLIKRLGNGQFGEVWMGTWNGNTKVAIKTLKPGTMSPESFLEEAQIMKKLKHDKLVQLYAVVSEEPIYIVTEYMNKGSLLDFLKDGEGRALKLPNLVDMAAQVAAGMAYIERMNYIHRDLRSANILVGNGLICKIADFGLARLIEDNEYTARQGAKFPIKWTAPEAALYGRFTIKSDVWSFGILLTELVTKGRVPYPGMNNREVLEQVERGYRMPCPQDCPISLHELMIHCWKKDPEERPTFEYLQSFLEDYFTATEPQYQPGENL
Serine/threonine-protein kinase Chk2, sequence (O96017 whole entry): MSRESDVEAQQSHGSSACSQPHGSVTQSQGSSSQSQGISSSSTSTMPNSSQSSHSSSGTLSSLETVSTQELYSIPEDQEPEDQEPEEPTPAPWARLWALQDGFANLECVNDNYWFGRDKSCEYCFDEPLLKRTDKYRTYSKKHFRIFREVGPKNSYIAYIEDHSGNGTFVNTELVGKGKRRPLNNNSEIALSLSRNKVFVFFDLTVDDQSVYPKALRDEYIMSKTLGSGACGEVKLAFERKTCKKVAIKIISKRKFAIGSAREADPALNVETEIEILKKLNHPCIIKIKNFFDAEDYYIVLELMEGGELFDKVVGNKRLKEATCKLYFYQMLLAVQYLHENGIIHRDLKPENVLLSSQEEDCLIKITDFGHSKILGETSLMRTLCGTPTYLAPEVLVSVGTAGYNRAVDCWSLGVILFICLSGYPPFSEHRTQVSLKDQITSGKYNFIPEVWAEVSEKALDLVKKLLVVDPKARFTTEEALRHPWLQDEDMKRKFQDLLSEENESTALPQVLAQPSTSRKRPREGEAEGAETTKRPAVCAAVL
Serine/threonine-protein kinase N1 (Homo sapiens), sequence (Q16512 2-942 limits assumed): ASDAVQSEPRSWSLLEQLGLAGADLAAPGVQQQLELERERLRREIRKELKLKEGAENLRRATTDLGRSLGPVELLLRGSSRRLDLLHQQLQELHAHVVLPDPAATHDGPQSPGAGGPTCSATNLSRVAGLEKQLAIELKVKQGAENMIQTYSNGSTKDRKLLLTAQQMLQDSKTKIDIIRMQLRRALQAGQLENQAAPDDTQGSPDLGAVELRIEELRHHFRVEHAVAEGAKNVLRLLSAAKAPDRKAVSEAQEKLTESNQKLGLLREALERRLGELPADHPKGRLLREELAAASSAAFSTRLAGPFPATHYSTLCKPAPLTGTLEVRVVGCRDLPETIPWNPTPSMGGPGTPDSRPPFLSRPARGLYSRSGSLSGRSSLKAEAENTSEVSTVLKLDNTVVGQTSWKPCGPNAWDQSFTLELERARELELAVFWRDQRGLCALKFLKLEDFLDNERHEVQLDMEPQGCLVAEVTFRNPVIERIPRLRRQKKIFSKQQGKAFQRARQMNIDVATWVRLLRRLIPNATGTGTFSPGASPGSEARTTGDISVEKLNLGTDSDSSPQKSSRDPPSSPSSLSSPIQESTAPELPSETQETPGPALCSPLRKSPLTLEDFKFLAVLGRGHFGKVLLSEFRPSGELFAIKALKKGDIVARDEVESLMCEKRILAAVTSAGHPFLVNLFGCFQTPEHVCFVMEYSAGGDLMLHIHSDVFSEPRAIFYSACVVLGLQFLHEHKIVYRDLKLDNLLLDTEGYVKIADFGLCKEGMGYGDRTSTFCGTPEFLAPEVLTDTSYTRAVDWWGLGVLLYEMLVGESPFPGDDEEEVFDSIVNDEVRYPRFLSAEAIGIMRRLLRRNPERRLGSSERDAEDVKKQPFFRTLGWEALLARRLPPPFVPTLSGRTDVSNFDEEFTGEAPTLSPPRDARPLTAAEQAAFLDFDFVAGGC
Ribosomal protein S6 kinase alpha-2, sequence (Q15349 whole entry): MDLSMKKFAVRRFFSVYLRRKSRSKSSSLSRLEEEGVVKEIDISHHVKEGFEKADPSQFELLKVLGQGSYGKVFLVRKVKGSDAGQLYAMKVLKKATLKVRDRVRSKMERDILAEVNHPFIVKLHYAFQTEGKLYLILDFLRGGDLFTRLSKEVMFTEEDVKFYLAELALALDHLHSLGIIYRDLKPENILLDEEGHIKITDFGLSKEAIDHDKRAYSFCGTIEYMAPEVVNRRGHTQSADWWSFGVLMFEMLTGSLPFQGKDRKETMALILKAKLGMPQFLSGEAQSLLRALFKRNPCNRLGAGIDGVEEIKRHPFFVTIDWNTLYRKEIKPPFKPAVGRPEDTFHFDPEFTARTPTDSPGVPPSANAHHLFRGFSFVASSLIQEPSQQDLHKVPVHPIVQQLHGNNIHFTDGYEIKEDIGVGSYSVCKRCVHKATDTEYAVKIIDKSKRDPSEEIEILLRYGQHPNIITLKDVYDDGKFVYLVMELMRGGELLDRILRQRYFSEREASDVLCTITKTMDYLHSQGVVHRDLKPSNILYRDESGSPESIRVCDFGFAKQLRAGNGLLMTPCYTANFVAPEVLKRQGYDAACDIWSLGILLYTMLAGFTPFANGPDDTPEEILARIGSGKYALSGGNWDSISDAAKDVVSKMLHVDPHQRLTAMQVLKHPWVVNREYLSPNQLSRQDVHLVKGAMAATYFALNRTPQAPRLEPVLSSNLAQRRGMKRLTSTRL
Tyrosine-protein kinase Fgr, sequence (P09769 whole entry): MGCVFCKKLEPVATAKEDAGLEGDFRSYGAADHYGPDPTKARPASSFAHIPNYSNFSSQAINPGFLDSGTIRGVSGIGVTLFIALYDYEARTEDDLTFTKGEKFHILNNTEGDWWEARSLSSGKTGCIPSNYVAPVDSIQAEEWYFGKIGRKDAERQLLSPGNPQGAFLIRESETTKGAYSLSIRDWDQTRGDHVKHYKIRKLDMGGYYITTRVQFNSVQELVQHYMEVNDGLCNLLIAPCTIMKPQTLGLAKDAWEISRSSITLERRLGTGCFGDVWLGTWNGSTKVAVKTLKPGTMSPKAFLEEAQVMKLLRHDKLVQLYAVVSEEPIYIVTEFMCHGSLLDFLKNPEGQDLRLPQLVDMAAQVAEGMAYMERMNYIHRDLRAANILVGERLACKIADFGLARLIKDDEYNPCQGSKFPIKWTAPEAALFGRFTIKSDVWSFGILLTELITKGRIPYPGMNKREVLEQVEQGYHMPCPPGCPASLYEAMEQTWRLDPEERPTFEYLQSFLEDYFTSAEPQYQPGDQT

IC50 (NCI-H1666): 3.8 nM
IC50 (NCI-H1838): 5.5 nM
IC50 (NCI-H441): 9.2 nM
IC50 (NCI-H358): 11 nM
IC50 (NCI-H647): 36 nM
IC50 (NCI-H1355): 14.2 nM
IC50 (NCI-H1573): 2.37 nM
IC50 (MDA-MB-157): 145 nM
inhibition [1]: 86%
Ki [2]: 3 nM
IC50 [3]: 46 nM
IC50 [4]: 23.4 nM
IC50 [5]: 1090 nM
IC50 [6]: 1960 nM
deltaH [13]: -5 kcal/mol
SMILES: Cc1nc(Nc2n[nH]c3c2CN(C(=O)N[C@H](CN(C)C)c2ccccc2)C3(C)C)c2sccc2n1 [PF-03758309]
IC50 (HPAC): 265 nM
IC50 (ZR-75-1): 0.49 nM
IC50 (CAMA-1): 2.7 nM
Activity (HCT-116 [7]): Active
Activity (HCT-116 [8]): Active
Activity (HCT-116 [9]): Active
inhibition in vivo at 1.1 mg/kg (HCT-116 [10]): 104%
Activity (HCT-116 [11]): Dose-Dependent Effect
Activity (HCT-116 [12]): Active
